Shown are actives, neighbours in structure and some others; about 2.4% of the full set was active somewhere.
IMP-1 inh: blocks Pseudomonas aeruginosa IMP-1 metallo-beta-lactamase | purified IMP-1, nitrocefin hydrolysis, epi-absorbance fluorescence | inhibition, % at 5.6 µM | 290,000 tested, 0.45% active;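 active means inhibition above the mean plus 3 SD of all compounds in the same screening run, cut at about 4.5% in these data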
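System: purified IMP-1 / Input: IMP-1 dispensed at 0.2 nM / Medium: 50 mM HEPES pH 7.1, 50 µM ZnSO4, 0.05% Brij 35 / Timing: 15 min enzyme–compound preincubation, then 25 min nitrocefin reaction, 25 °C / Technique: plate fluorescence quenching by hydrolysis product, ex 480/em 530 nm / Repeats: singlicate testing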
VIM-2 inhibitor: blocks Pseudomonas aeruginosa VIM-2 metallo-beta-lactamase; purified VIM-2, nitrocefin hydrolysis, epi-absorbance fluorescence; inhibition, % at 5.6 µM; 290,000 tested, 0.89% active;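 active means inhibition above the mean of all tested compounds plus 3 SD, cutoff set per screening run, cut at about 7.5% in these data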;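 further: red hydrolysis product quenches plate fluorescence so inhibitors raise well fluorescence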
M18AAP inhibitor: blocks P. falciparum M18 aspartyl aminopeptidase | recombinant PfM18AAP, H-Glu-NHMec fluorogenic cleavage | inhibition, % at 7.35 µM | 290,000 tested, 1.2% active;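 active means inhibition above the campaign mean inhibition over all tested compounds plus 3 SD, cut at about 28% in these data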
sPLA2-III inh: Blocks human group III sPLA2 activity; Q9NZ20; QFRET BODIPY PC-A2 liposome hydrolysis, fluorescence; inhibition, % at 12.2 µM; 370,000 tested, 0.56% active; AID 743126;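 active means inhibition above mean plus 3 SD of compounds lying within the high and low control bounds, cut at about 19% in these data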
Target sequence (Q9NZ20 whole entry, looked up): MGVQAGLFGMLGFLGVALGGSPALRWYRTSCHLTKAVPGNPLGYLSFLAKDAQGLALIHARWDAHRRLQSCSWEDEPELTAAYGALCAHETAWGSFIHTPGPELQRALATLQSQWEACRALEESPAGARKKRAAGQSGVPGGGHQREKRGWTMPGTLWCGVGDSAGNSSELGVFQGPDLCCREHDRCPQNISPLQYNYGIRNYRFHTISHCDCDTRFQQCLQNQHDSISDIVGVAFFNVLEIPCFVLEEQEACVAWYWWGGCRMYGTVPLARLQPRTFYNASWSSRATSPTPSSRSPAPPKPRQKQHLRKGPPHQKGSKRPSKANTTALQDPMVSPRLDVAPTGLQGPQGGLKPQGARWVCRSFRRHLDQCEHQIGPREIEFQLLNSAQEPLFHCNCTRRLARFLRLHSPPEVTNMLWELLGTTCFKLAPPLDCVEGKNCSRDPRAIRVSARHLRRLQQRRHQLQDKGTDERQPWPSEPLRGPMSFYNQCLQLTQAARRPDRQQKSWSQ
hGIII sPLA2 conf: human GIII-sPLA2 inhibition, confirmation. shares compounds with sPLA2-III inh. recombinant hGIII-sPLA2, BODIPY PC-A2 QFRET fluorescence. inhibition, % at 12.2 µM. 2,000 tested, 34% active;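 active means mean inhibition across triplicates above the hit cutoff set in the earlier primary screen, cut at about 19% in these data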
BODIPY interf: 535nm fluorescence interference, HGIII-sPLA2 counter-screen. shares compounds with sPLA2-III inh. BODIPY FL product fluorescence interference, QFRET. inhibition, % at 12.2 µM. 2,000 tested, 8.5% active;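 active means average inhibition above the solvent-only control mean plus 3 SD, cut at about 6% in these data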
535nm interf DR: 535nm optical interference dose response, HGIII-sPLA2 counter-screen; AID 743455; BODIPY FL product fluorescence interference, cell-free; IC50, µM; 240 tested, under 10 active; shares compounds with sPLA2-III inh;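 active means IC50 at or below 10 µM; inactive means IC50 above 10 µM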
A number is an active result; n = inactive; x = not tested or not shown.

SMILES	IMP-1 inh	VIM-2 inhibitor	M18AAP inhibitor	sPLA2-III inh	hGIII sPLA2 conf	BODIPY interf	others
CCOC(=O)c1c(CSC(=N)N)n(-c2ccccc2)c2cc(Br)c(OC(C)=O)cc12	n	n	n	44	35	n	535nm interf DR=n
O=C(N/N=C/c1cccnc1)c1ccccc1[N+](=O)[O-]	n	n	n	19.2	n	n
COc1ccccc1N1C(=O)N(CC(=O)C(C)(C)C)c2ccccc2S1(=O)=O	n	n	n	n	x	x
Cc1nc2ncccn2c1-c1csc(Nc2ccccc2)n1	n	n	n	n	x	x
Cc1cc(NC(=O)C(C)C)ncc1NC(=O)c1ccco1	n	n	n	20	n	n
CN(C)S(=O)(=O)c1ccc(Cl)c(C(=O)NCCNC(=O)c2cc(S(=O)(=O)N(C)C)ccc2Cl)c1	n	n	n	21	n	n
CCCCCn1c(=NC(=O)c2cccnc2)c(C#N)cc2c(=O)n3cccc(C)c3nc21	x	x	x	19.7	n	n
CCCN1CCS(=O)(=O)N(Cc2cn(Cc3ccccc3)nn2)C(C(=O)OC)C1 (centres undefined)	x	x	x	n	x	x
Cc1ccccc1-n1c(-c2csc3ccccc23)n[nH]c1=S	n	n	n	n	x	x
Cc1ccc(N2C(=O)SC(N(CC(=O)O)c3cccc(C)c3)C2=O)cc1 (centres undefined)	n	n	n	n	x	x
NC(N)=N/N=C(\N=Nc1ccccc1)c1ccc(Cl)cc1	x	x	x	27	34	n	535nm interf DR=n
O=C(Nc1ccc(N2CCCCCC2)cc1)c1ccc[nH]1	x	x	x	22.0	33.5	n	535nm interf DR=n
O=C(Nc1csnn1)c1csnn1	n	n	n	20	n	n
CCCCSc1nc2c(c(=O)[nH]1)CCC2	n	n	n	19.7	n	n
O=C(O)C1CCN(c2ccc(S(=O)(=O)N3CCCCC3)cc2[N+](=O)[O-])CC1	x	x	x	n	x	x
COC(=O)c1ccc(C(=O)OC)c(NC(=O)C2CC(=O)N(C3CCCC3)C2)c1 (centres undefined)	x	x	x	n	x	x
Cc1ccc(Sc2ncccc2C(=O)N(C)Cc2cccs2)c(C)c1	n	n	n	n	x	x
Nc1c(C(=O)N/N=C/c2ccc(Cl)cc2)cnn1-c1ccccc1	n	n	n	n	x	x
CCCCn1c(N)c(N(C)C(=O)c2ccc(Br)o2)c(=O)[nH]c1=O	x	x	x	n	x	x
CCCCc1n[nH]c(=S)n1Cc1ccccc1	n	n	n	n	x	x
Nc1ccc(N=Nc2ccccc2O)c(N)c1	x	x	x	21	56	21
O=C(O)/C=C/C(=O)Nc1ccc(C2(c3ccc(NC(=O)/C=C/C(=O)O)cc3)c3ccccc3-c3ccccc32)cc1	n	n	n	22.3	n	n
O=C(CCSc1ccc(F)cc1)NNC(=O)c1ccc([N+](=O)[O-])cc1	x	x	x	n	x	x
Cc1ccccc1CSCC(=O)NNC(=S)NCC1CCCO1 (centres undefined)	n	n	n	23.9	n	n
C=CCN1C(=O)[C@@H](CC(=O)N2CCCCC2)[C@]2(C(=O)OCC)CCCCC/C=C/12	x	x	x	n	x	x
SMILES	IMP-1 inh	VIM-2 inhibitor	M18AAP inhibitor	sPLA2-III inh	hGIII sPLA2 conf	BODIPY interf	others
CCOC(=O)C1=C(c2ccccc2)NC(=O)NC1c1ccc(O)c(OCC)c1 (centres undefined)	n	n	n	n	x	x
CCCCn1c(=O)nc2n(-c3ccc(Cl)cc3)c3ccccc3cc-2c1=O	n	n	n	25	n	n
COC(=O)c1ccc(CNCC(=O)Nc2ccc(C(=O)OC)cc2)cc1	n	n	n	n	x	x
COc1ccc(-n2c(SCC(=O)Nc3ccc(S(=O)(=O)Nc4cc(C)nc(C)n4)cc3)nnc2-c2ccco2)cc1	x	x	x	n	x	x
CC(=O)c1c(C)nc2sc3c(=N)n(N)cnc3c2c1-c1ccc(Cl)cc1	n	n	n	30	n	n
CCCC(=O)Nc1ccc2c(c1)C(=O)N(C)[C@H]1CC[C@@H](CC(=O)OC)O[C@@H]1CO2	x	x	x	n	x	x
Cc1ccc(C)c(N2CCN(CC3CCCCC3)CC2)c1	n	n	n	20.9	n	n
COc1cccc(C(Nc2ccccc2)c2ccc3ccc(C)nc3c2O)c1 (centres undefined)	x	x	x	22	n	8.3
COc1ccc(NC2CS(=O)(=O)CC2NCc2ccccc2)cc1 (centres undefined)	n	n	n	21	n	n
CCCCOc1cc(NCc2ccccc2)c2ncn(C(C)C)c2c1	x	x	x	20.8	n	n
C=CCN(CC#Cc1cccnc1)Cc1ccc(OC)cc1OC	x	x	x	n	x	x
CC1CC(C)CN(S(=O)(=O)c2ccc(C(=O)N3CCOCC3)cc2)C1 (centres undefined)	n	n	n	n	x	x
CCCNC(=O)COC(=O)c1cc2c(=O)n3ccccc3nc2s1	n	n	n	19	n	n
COc1ccc(Br)cc1CN(C)C(C)C(=O)Nc1cc([N+](=O)[O-])ccc1OC (centres undefined)	n	n	n	20	n	n
CC(NC(=O)c1ccccc1OC(F)F)c1ccc(-n2ccnc2)cc1 (centres undefined)	n	n	n	n	x	x
COc1ccc2c(c1)[C@@]1(OCCC=C[C@H]1C)C(=O)N2Cc1ccc(F)cc1	x	x	x	n	x	x
CC1=CC(C)(C)NC(=S)N1c1ccc2ccccc2c1	n	n	n	n	x	x
CCSC(=S)c1c(C)[nH]n(-c2ccccc2)c1=O	n	n	n	19	n	n
O=C(OCc1ccccc1)N1CCC2CC1c1ccc(N3CCN(Cc4ccccc4)CC3)cc12 (centres undefined)	x	x	x	n	x	x
Cc1nnc(SCC(=O)Nc2sc3c(c2C(N)=O)CCC(C)C3)[nH]c1=O (centres undefined)	x	x	x	n	x	x
CCCCN1C(=O)Cc2c1nc(N)c1c(N)nc(N(CCC)CCC)c(C#N)c21	n	n	n	28.0	n	n
CN=c1scc(-c2ccccc2F)n1/N=C/c1ccc[nH]1	n	n	n	35	29	n	535nm interf DR=n
CN(C)c1ccc(C=c2c3ccccc3n3c2c2c([n+]3C)CCCC2)cc1	x	x	x	39	49	n	535nm interf DR=n
CCCC(=O)N(c1ccc(OC)cc1)C1C=CS(=O)(=O)C1 (centres undefined)	n	n	n	n	x	x
Cc1cc(N2CCN(CCO)CC2)n2nc(C)nc2n1	x	x	x	n	x	x
SMILES	IMP-1 inh	VIM-2 inhibitor	M18AAP inhibitor	sPLA2-III inh	hGIII sPLA2 conf	BODIPY interf	others
CC[N+]1(C)CCC(O)(/C=C/c2ccccc2)C(C(=O)/C=C/c2ccccc2)C1 (centres undefined)	x	x	x	n	x	x
CN1C(=O)c2cc(NC(=O)C3CC3)ccc2OC[C@H]2O[C@@H](CC(=O)NC3CCC3)CC[C@@H]21	x	x	x	n	x	x
Clc1ncnc2scc(-c3ccc(Br)cc3)c12	n	n	n	19	n	n
Cc1cccc(NC(=S)NCc2ccc3c(c2)cc(C)n3C)c1C	n	n	n	19.8	n	n
CC1(C)CC(=O)C=C(c2cccc(OC(=O)c3ccc(Br)cc3)c2)C1=O	x	x	x	n	x	x
CCn1c(-c2ccco2)n[nH]c1=S	n	n	n	n	x	x

Screening data (PubChem)
